Experimental data taken from publication PMC10903085 (Neurotherapeutics, 2023).
Entries after “also recorded” stand apart in the source; their conditions may differ.

Legend:
[1] = Metabolic stability in mouse liver microsomes; assay type: in vitro ADME
[2] = Oral administration, brain and plasma concentrations; assay type: in vivo, mouse; conditions: male CD1 mice, PO 5 mg/kg, 1 h, 2 h, 4 h post-treatment
In short: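 Male CD1 mice received test compound orally at 5 mg/kg, formulated at 1 mg/mL in 10 % NMP, 60 % PEG400 and 30 % saline. Brain and plasma levels were measured by HPLC-MS at 1, 2 and 4 h after dosing, and the brain/plasma ratio was taken from these.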

primary rat neurons = experiment: Modified MTT assay of Aβ toxicity in primary neurons; assay type: cell-based; conditions: compound 0.3, 3 or 15 μM, 90-min pretreatment, 2.5 μM Aβ, 24 h
Tau-tubulin interaction = experiment: Tau-tubulin PLA in untransfected HEK-293 cells; assay type: cell-based, human; conditions: 15 μM, 24 h
In short: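 Untransfected HEK-293 cells were grown 48 h, then exposed to 15 μM test compound for 24 h and fixed. PLA for endogenous Tau–α-tubulin proximity used Tau (1:1000) and α-tubulin (1:2000) primary antibodies, with the permeabilisation, blocking, probe, ligation and amplification steps of the neuronal PLA.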

Tau-LckSH3 interaction = Tau-LckSH3 interaction (Homo sapiens, UniProt P10636); experiment: Tau-Flag PLA, Tau-LckSH3 in HEK-293 cells; assay type: cell-based; conditions: 15 μM
Tau-LckSH3 interaction, sequence (P10636 1-441 isoform P10636-8): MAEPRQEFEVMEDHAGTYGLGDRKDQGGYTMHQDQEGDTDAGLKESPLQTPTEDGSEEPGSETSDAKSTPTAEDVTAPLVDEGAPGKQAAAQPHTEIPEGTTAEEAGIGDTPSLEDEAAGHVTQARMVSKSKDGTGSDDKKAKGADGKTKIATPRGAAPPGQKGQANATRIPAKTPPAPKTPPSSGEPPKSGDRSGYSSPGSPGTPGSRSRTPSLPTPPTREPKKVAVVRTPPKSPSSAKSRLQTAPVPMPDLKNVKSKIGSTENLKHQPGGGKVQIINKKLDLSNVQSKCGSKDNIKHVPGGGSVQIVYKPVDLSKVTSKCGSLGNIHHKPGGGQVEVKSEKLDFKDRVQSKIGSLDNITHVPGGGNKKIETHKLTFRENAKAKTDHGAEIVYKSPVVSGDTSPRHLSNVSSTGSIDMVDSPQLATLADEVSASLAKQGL
In short: (§1)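 HEK-293 cells on PDL/laminin coverslips in DMEM with 10 % FBS were co-transfected (Fugene) with 125 ng human 4R2N Tau-mKate2 and 500 ng GST-SH3-Flag plasmid for the relevant SH3 domain. After 24 h, test compound was added at 15 μM final, and cells were fixed 24 h later. PLA used Tau (1:1000) and Flag (1:1000) antibodies, with puncta quantified by thresholding.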

Tau-FynSH3 interaction [3] = molecular target: T1, Tau-FynSH3 interaction (Homo sapiens, UniProt P10636); experiment: Tau-Flag PLA, Tau-FynSH3 in HEK-293 cells; assay type: cell-based; conditions: HEK293, read-out: Inhibition of Tau-FynSH3 interaction (PLA)
T1 sequence (P10636 1-441 isoform P10636-8): as above
In short: as §1

FynSH3 = FynSH3 (Homo sapiens, UniProt P06241); experiment: Isothermal titration calorimetry with FynSH3; assay type: binding; conditions: 25 °C
FynSH3, sequence (P06241 82-143 limits assumed): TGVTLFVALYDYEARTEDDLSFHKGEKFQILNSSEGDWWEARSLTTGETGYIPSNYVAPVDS
In short: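 Purified human FynSH3 from E. coli was dialysed at 4 °C into 20 mM Tris, 150 mM NaCl, pH 8.0, quantified by A280 and brought to 5 % DMSO. The cell held ~120 μM FynSH3 and the syringe 1 mM test compound. Sixteen 2.5 μL injections were made at 25 °C. Titrant-into-buffer heat was used as background, and data were fitted to a one-set-of-sites model.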

primary neurons = experiment: Multi-electrode array, Aβ-induced network hyperexcitability; assay type: cell-based, rat; conditions: 1 h pretreatment, 500 nM Aβ oligomers, 4 h
97 kinases = experiment: Eurofins DiscoverX ScanEDGE kinase panel; assay type: binding; conditions: 3 μM; activity defined as <35 % of control
Tau-SrcSH3 interaction = Tau-SrcSH3 interaction (Homo sapiens, UniProt P10636); experiment: Tau-Flag PLA, Tau-SrcSH3 in HEK-293 cells; assay type: cell-based; conditions: 15 μM
Tau-SrcSH3 interaction, sequence (P10636 1-441 isoform P10636-8): as the sequence (P10636 1-441 isoform P10636-8) above
In short: as §1

Fyn [4] = experiment: Western blot of Fyn levels in primary neurons; assay type: cell-based, rat; conditions: 15 μM, 24 h
In short: (§2)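 Rat primary neurons at DIV13 were treated with 15 μM test compound or vehicle for 24 h. They were lysed in Tris/NaCl/EDTA buffer containing SDS, Triton and deoxycholate. 5 μg protein (Bradford) was run on 4–12 % bis-tris/MOPS gels and blotted to PVDF. Blots were probed overnight at 4 °C for Fyn (1:1000), then GAPDH (1:5000), stripped and reprobed for Tau (1:10,000). Infrared detection was used, with densitometry.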

Tau-PxxP5/6 = Tau-PxxP5/6 (Homo sapiens, UniProt P10636); experiment: Isothermal titration calorimetry with Tau-PxxP5/6 peptide; assay type: binding; conditions: 25 °C
In short: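 Calorimetric titration at 25 °C in 5 % DMSO. About 120 μM Tau-PxxP5/6 peptide sat in the cell and 1 mM test compound in the syringe. Sixteen 2.5 μL injections were made. Mixing heat from titrant into buffer alone was used as background, and the normalised heat was fitted to a one-set-of-sites model.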

Tau-BIN1SH3 interaction = Tau-BIN1SH3 interaction (Homo sapiens, UniProt P10636); experiment: Tau-Flag PLA, Tau-BIN1SH3 in HEK-293 cells; assay type: cell-based; conditions: 15 μM
Tau-BIN1SH3 interaction, sequence (P10636 1-441 isoform P10636-8): as above
In short: as §1

Tau = experiment: Western blot of Tau levels in primary neurons; assay type: cell-based, rat; conditions: 15 μM, 24 h
In short: as §2

Tau-Fyn interaction = experiment: Endogenous Tau-Fyn PLA in primary neurons; assay type: cell-based, rat; conditions: 24 h
In short: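 Rat hippocampal neurons (E19 Sprague-Dawley embryos) grown on coated coverslips to DIV20, treated with test compound or vehicle, and fixed in PFA 24 h later. Cells were permeabilised in 0.25 % Triton X-100 and blocked in 5 % NGS. Tau (1:1000) and Fyn (1:250) antibodies were applied overnight at 4 °C, then Duolink PLA was run. Thresholded puncta were counted from 5–7 images per coverslip and normalised to vehicle slides; analysis was blinded.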

Fyn [5] = molecular target: Fyn (Homo sapiens, UniProt P06241); experiment: Custom kinase panel for Fyn; assay type: binding; conditions: 3 μM; activity defined as <35 % of control
Fyn (Homo sapiens, UniProt P06241), sequence (P06241 whole entry): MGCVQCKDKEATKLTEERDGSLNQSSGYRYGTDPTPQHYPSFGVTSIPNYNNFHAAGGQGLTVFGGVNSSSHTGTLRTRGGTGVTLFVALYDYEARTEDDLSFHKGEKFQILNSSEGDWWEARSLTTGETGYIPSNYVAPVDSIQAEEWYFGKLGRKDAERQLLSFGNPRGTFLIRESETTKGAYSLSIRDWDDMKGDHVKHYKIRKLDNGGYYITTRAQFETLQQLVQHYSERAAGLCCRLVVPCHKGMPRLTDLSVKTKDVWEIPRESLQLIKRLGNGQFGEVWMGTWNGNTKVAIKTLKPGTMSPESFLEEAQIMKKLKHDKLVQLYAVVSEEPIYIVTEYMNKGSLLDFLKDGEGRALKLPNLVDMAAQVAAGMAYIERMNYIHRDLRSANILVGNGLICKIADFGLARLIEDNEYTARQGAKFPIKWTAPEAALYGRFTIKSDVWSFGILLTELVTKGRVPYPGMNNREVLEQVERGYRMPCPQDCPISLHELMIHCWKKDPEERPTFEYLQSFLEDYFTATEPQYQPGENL

Tau-FynSH3 interaction [6] = molecular target: T1, Tau-FynSH3 interaction; experiment: Tau-FynSH3 AlphaScreen; assay type: binding; conditions: left-hand phenyl ring removed
[7] = Phase IIa clinical trial, tolerable dose; cited from earlier work
SFK = conditions: cited from earlier work
Sam68(PxxP)-FynSH3 = conditions: cited from earlier work

O=C(CN1C(=O)CSc2cc(F)ccc21)Nc1nnc(-c2ccccn2)[nH]1 [SRI-39210, 2-(7-fluoro-3-oxo-2,3-dihydro-4H-benzo[b][1,4]thiazin-4-yl)-N-(5-(pyridin-2-yl)-4H-1,2,4-triazol-3-yl)acetamide]
half-life [1]: 2.43 h
Detection in plasma and brain after oral administration [2]: able to detect SRI-39210 in plasma, it did not cross the BBB and was not present in brain
Amelioration of Aβ toxicity in modified MTT assay (primary rat neurons): inhibited Aβ toxicity

O=C(CN1C(=O)CSc2cc(Cl)ccc21)Nc1nnc(-c2ccccn2)[nH]1 [SRI-39211, 2-(7-chloro-3-oxo-2,3-dihydro-4H-benzo[b][1,4]thiazin-4-yl)-N-(5-(pyridin-2-yl)-4H-1,2,4-triazol-3-yl)acetamide]
Amelioration of Aβ toxicity in modified MTT assay (primary rat neurons): inhibited Aβ toxicity

Cc1ccc2c(c1)SCC(=O)N2CC(=O)Nc1nnc(-c2ccccn2)[nH]1 [SRI-39488, 2-(7-methyl-3-oxo-2,3-dihydro-4H-benzo[b][1,4]thiazin-4-yl)-N-(5-(pyridin-2-yl)-4H-1,2,4-triazol-3-yl)acetamide]
Amelioration of Aβ toxicity in modified MTT assay (primary rat neurons): inhibited Aβ toxicity

O=C(CN1CCSc2ccccc21)Nc1nnc(-c2ccccn2)[nH]1 [SRI-39669, 2-(2,3-dihydro-4H-benzo[b][1,4]thiazin-4-yl)-N-(5-(pyridin-2-yl)-4H-1,2,4-triazol-3-yl)acetamide]
Detection in plasma and brain after oral administration [2]: detected in both plasma and brain

O=C(CN1CCCc2ccccc21)Nc1nnc(-c2ccccn2)[nH]1 [SRI-42654, 2-(3,4-Dihydroquinolin-1(2H)-yl)-N-(5-(pyridin-2-yl)-4H-1,2,4-triazol-3-yl)acetamide]
Amelioration of Aβ toxicity in modified MTT assay (primary rat neurons): inhibited Aβ toxicity

O=C(CN1CCOc2ccccc21)Nc1nnc(-c2ccccn2)[nH]1 [SRI-42667, 2-(2,3-Dihydro-4H-benzo[b][1,4]oxazin-4-yl)-N-(5-(pyridin-2-yl)-4H-1,2,4-triazol-3-yl)acetamide]
Inhibition of Tau-tubulin interaction (PLA) (Tau-tubulin interaction): does not inhibit Tau-tubulin interaction
Inhibition of Tau-LckSH3 interaction (PLA) (Tau-LckSH3 interaction): strongly inhibited
inhibition at 15 µM (Tau-FynSH3 interaction [3]): 37%
Binding to FynSH3 by ITC (FynSH3): did not bind FynSH3
Prevention of Aβ-induced network hyperexcitability (MEA) (primary neurons; 3 μM): prevented Aβ-induced network hyperexcitability
Prevention of Aβ-induced network hyperexcitability (MEA) (primary neurons; 15 μM): prevented Aβ-induced network hyperexcitability
Inhibition of any of the 97 kinases (97 kinases): did not inhibit
Inhibition of Tau-SrcSH3 interaction (PLA) (Tau-SrcSH3 interaction): did not significantly inhibit
Fyn levels (Fyn [4]): does not reduce
Detection in plasma and brain after oral administration [2]: observed in both plasma and brain
Interaction with Tau-PxxP5/6 peptide by ITC (Tau-PxxP5/6): no interaction
Inhibition of Tau-BIN1 SH3 interaction (PLA) (Tau-BIN1SH3 interaction): moderately inhibited
Amelioration of Aβ toxicity in modified MTT assay (primary rat neurons): ameliorates Aβ toxicity; also recorded: inhibited Aβ toxicity
Tau levels (Tau): does not reduce
Reduction of endogenous Tau-Fyn PLA (Tau-Fyn interaction; 3 μM): reduces endogenous Tau-Fyn PLA
Reduction of endogenous Tau-Fyn PLA (Tau-Fyn interaction; 15 μM): reduces endogenous Tau-Fyn PLA
Inhibition of Fyn kinase (Fyn [5]): did not inhibit

O=C(CN1CCCCC1)Nc1nnc(-c2ccccn2)[nH]1 [SRI-43142, 2-(piperidin-1-yl)-N-(5-(pyridin-2-yl)-4H-1,2,4-triazol-3-yl)acetamide]
Reduction of AlphaScreen activity relative to SRI-39669 (Tau-FynSH3 interaction [6]): 8–10 fold

O=C(CN1CCOCC1)Nc1nnc(-c2ccccn2)[nH]1 [SRI-43143, 2-Morpholino-N-(5-(pyridin-2-yl)-4H-1,2,4-triazol-3-yl)acetamide]
Reduction of AlphaScreen activity relative to SRI-39669 (Tau-FynSH3 interaction [6]): 8–10 fold

CN1CCN(CCOc2cc(OC3CCOCC3)c3c(Nc4c(Cl)ccc5c4OCO5)ncnc3c2)CC1 [saracatinib]
Clinical benefit in AD [7]: no clinical benefit

UCS15A
Inhibition of SFK kinase activity (SFK): does not inhibit SFK kinase activity
Inhibition of Sam68(PxxP)-FynSH3 interaction (Sam68(PxxP)-FynSH3): inhibited
